Assays:
Type in all cases: functional
Mus musculus [1] = test: Tested for dose required to inhibit antigen-induced mortality by 50 % when administered perorally in active anaphylactic shock (AAS) mice; conditions: po, read-out: ID50 (the source's name)
In short: (§1)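 Male Swiss mice (30 g, groups of 10) were sensitized by ip injection of 1 mL saline containing 1 mg bovine serum albumin, then challenged with BSA. Compound was given iv 5 min or po 30 min before challenge. Survival was recorded 60 min after BSA. ID50 (dose inhibiting mortality by 50%) was obtained by linear regression of a single curve of at least four points.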

Mus musculus [2] = test: Tested for dose required to inhibit endotoxin-induced mortality by 50 % when administered intravenously in endotoxin-induced mortality (EIM) mice; conditions: iv, read-out: ID50 (the source's name)
In short: (§2)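 Groups of 10 male Swiss mice (22-26 g) were dosed iv (saline vehicle) 5 min or po (1% Tween 80 vehicle) 30 min before tail-vein injection of E. coli 0111:B4 endotoxin, 20 mg/kg. Mortality was scored at 7 days versus vehicle controls. ID50 was obtained by linear regression of a single curve of at least four points.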

Mus musculus [3] = test: Tested for dose required to inhibit endotoxin-induced mortality by 50 % when administered perorally in endotoxin-induced mortality (EIM) mice; conditions: po, read-out: ID50 (the source's name); in short: as §2
Rattus norvegicus [4] = test: Tested for dose required to inhibit endotoxin-induced mortality by 50 % when administered perorally in endotoxin-induced mortality (EIM) rats; conditions: po, read-out: ID50 (the source's name)
In short: as §2, with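 “Sprague-Dawley rats (150-175” for “Swiss mice (22-26”, “0127:B8” for “0111:B4”, “5” for “20”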

Mus musculus [5] = test: Tested for dose required to inhibit antigen-induced mortality by 50 % when administered intravenously in active anaphylactic shock (AAS) mice; conditions: iv, read-out: ID50 (the source's name); in short: as §1
Rattus norvegicus [6] = test: Tested for dose required to inhibit endotoxin-induced mortality by 50 % when administered intravenously in endotoxin-induced mortality (EIM) rats; conditions: iv, read-out: ID50 (the source's name)
In short: as §2, with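 “Sprague-Dawley rats (150-175” for “Swiss mice (22-26”, “0127:B8” for “0111:B4”, “5” for “20”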

Rattus norvegicus [7] = test: Tested for dose required to inhibit endotoxin-induced mortality by 50 % when administered intravenously in endotoxin-induced mortality (EIM) in rats; conditions: iv, read-out: ID50 (the source's name)
In short: as §2, with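 “Sprague-Dawley rats (150-175” for “Swiss mice (22-26”, “0127:B8” for “0111:B4”, “5” for “20”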

[8] = molecular target: Platelet-activating factor receptor (Rattus norvegicus) (UniProt P46002); test: Intravenous dose required to reduce the arterial blood pressure caused by PAF by 50% in rats
Chain of Platelet-activating factor receptor (Rattus norvegicus) (P46002 whole entry): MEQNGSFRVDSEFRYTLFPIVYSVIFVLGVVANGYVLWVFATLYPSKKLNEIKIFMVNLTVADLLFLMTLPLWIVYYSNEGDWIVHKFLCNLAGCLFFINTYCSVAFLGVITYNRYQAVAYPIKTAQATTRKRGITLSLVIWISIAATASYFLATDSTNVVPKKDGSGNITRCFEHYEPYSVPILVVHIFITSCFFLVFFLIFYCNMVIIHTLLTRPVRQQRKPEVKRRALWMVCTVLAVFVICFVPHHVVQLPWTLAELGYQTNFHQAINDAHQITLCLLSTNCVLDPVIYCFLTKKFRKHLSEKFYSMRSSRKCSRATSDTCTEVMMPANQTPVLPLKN
In short: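 Male Sprague-Dawley rats (180-220 g) under pentobarbital anesthesia (50 mg/kg ip); carotid blood pressure recorded. Compound in saline given iv (femoral vein) 3 min before PAF 0.5 µg/kg iv; controls got vehicle. % inhibition of hypotension vs controls. ID50 from linear regression of one curve, ≥4 doses, each the mean of ≥2 independent experiments.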

Mus musculus [9] = test: Tested for dose required to inhibit antigen-induced mortality by 50 % when administered perorally in active anaphylactic shock (AAS) mice.; conditions: po, read-out: ID50 (the source's name); in short: as §1
Rattus norvegicus [10] = test: Tested for dose required to inhibit endotoxin-induced mortality by 50 % when administered perorally in endotoxin-induced mortality (EIM) in rats; conditions: po, read-out: ID50 (the source's name)
In short: as §2, with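 “Sprague-Dawley rats (150-175” for “Swiss mice (22-26”, “0127:B8” for “0111:B4”, “5” for “20”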

Mus musculus [11] = test: Tested for dose required to inhibit antigen-induced mortality by 50 % when administered intravenously in active anaphylactic shock (AAS) mice.; conditions: iv, read-out: ID50 (the source's name); in short: as §1
[12] = molecular target: Platelet-activating factor receptor (Mus musculus) (UniProt Q62035); test: Dose required to inhibit PAF-induced mortality by 50% in mice; conditions: Mus sp.
Chain of Platelet-activating factor receptor (Mus musculus) (Q62035 whole entry): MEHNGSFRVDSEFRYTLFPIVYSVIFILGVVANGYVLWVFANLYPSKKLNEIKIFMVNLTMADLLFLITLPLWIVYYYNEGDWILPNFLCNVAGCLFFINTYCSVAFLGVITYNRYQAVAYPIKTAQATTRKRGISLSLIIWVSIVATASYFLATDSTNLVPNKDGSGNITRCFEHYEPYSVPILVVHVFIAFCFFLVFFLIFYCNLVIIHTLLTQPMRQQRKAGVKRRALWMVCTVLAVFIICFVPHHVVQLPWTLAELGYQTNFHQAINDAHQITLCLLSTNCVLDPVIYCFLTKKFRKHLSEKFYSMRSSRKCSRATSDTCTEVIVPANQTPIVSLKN
In short: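 Male Swiss mice (22-26 g), groups of 10; test compound given po (20 mL/kg), controls 1% Tween 80. 60 min later, C18-PAF 100 µg/kg plus propanolol 1 mg/kg injected into a lateral tail vein. Mortality scored 2 h after PAF; % inhibition vs controls. ID50 from linear regression of one curve, ≥4 points. Initial dose 3 mg/kg; further doses only if >50% inhibition.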

Oryctolagus cuniculus = species: Oryctolagus cuniculus; test: In vitro inhibition of PAF-induced platelet aggregation in male rabbits
In short: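 Platelet-rich plasma from blood spun 250 g, 10 min, 4 °C, diluted with platelet-poor plasma (3000 g, 10 min) to 3.5 × 10^5 platelets/mm3. Aggregation induced with C18-PAF 1.5 × 10^-8 M and read on a dual-channel aggregometer. IC50 as 50% inhibition of maximal aggregation, by linear regression of one curve, ≥4 points, each the mean of 1-3 independent experiments.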

| Structure (SMILES) | ED50 (Mus musculus [1]) [mg/kg] | ED50 (Mus musculus [2]) [mg/kg] | ED50 (Mus musculus [3]) [mg/kg] | ED50 (Rattus norvegicus [4]) [mg/kg] | ED50 (Mus musculus [5]) [mg/kg] | ED50 (Rattus norvegicus [6]) [mg/kg] | ED50 (Rattus norvegicus [7]) [mg/kg] | ID50 [8] [mg/kg] | ED50 (Mus musculus [9]) [mg/kg] | ED50 (Rattus norvegicus [10]) [mg/kg] | ED50 (Mus musculus [11]) [mg/kg] | ID50 [12] [mg/kg] | IC50 (Oryctolagus cuniculus) [nM] |
| --- | --- | --- | --- | --- | --- | --- | --- | --- | --- | --- | --- | --- | --- |
| Cc1nnc2n1-c1sc(CCC(=O)N3CCOCC3)cc1C(c1ccccc1Cl)=NC2 [APAFANT] | 0.8 | 1.7 | 13.2 | 1.4 | 1.7 | 0.47 | – | – | – | – | – | – | – |
| Cc1ncccc1C(C#N)N1CCN(C(=O)CNC(c2ccccc2)c2ccccc2)CC1 (stereo not given) | – | 1.4 | 9 | – | – | – | 0.28 | 0.021 | 2.7 | 1.4 | 0.51 | 0.3 | – |
| COC(=O)NC(CC(=O)N1CCN(C(C#N)c2cccnc2C)CC1)c1ccccc1 (stereo not given) | 2.7 | 1.7 | 7.5 | 1 | 0.19 | 0.11 | – | 0.015 | – | – | – | 0.044 | – |
| Cc1ncccc1C(C#N)N1CCN(C(=O)CC(c2ccccc2)N2C(=O)CCC2=O)CC1 (stereo not given) | – | – | – | – | – | – | – | 0.042 | – | – | – | 0.71 | 69 |

— ChEMBL document CHEMBL1126841, “Synthesis and structure-activity relationships of 1-acyl-4-((2-methyl-3-pyridyl)cyanomethyl)piperazines as PAF antagonists” (J Med Chem, 1993)
